Experimental data published in the RNAGym collection of RNA variant scans (doi:10.1126/science.aae0568).
Variants at the floor of the assay were thinned out.

B1: tRNA (parent)
chain: GUUCCGUUGGCGUAAUGGUAACGCGUCUCCCUCCUAAGGAGAAGACUGCGGGUUCGAGUCCCGUACGGAACG

Variants of: B1
Test: yeast fitness relative to wild type (ratio to wild type); higher = fitter; tRNA-Arg(CCU), competitive growth, 37 C, YPD
In short: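 For this measurement, the tRNA-Arg(CCU) gene was varied by chemical synthesis at a 3% per-site mutation rate across 69 sites, and each variant was placed at the native genomic locus in Saccharomyces cerevisiae. The pooled strains went through a 24-hour competition in YPD at 37°C in six parallel replicates, with amplicons from start and end populations read by 100-nucleotide paired-end sequencing. Darwinian fitness relative to wild type followed from the change in each genotype's frequency. Genotypes needed ≥ 100 starting reads, and estimates < 0.5 were set to 0.5.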

Variant	yeast fitness
U7G A45G A65C C66A	1.03
U7G A45U	0.852
U7G A45U C55A	≤ 0.5
U7G A57G C60U	0.62
U7G A57G G68U	≤ 0.5
U7G A65C	0.998
U7G A69U	0.894
U7G A70C	0.972
U7G C11G	0.692
U7G C11G A21G C34U G41A	≤ 0.5
U7G C11G C30G G41C	≤ 0.5
U7G C11G C34U A36G G41A A65G	≤ 0.5
U7G C11G C34U C49U U59C C62G	≤ 0.5
U7G C11G C34U G41A A57U C66U	≤ 0.5
U7G C11G C34U G41A A65C	≤ 0.5
U7G C11G C34U G41A A65G	≤ 0.5
U7G C11G C34U G41A A70U	≤ 0.5
U7G C11G C34U G41A C60A C61U G63C C66U	≤ 0.5
U7G C11G C34U G41A C61A A65C	≤ 0.5
U7G C11G C34U G41A G67U	≤ 0.5
U7G C11G C34U G41A U54C U64C	≤ 0.5

Variant	yeast fitness
U7G C11G U32A U53G	≤ 0.5
U7G C11U	0.807
U7G C11U C60A	≤ 0.5
U7G C11U G12C C33U C61G C62G	≤ 0.5
U7G C11U G12C C33U U64A G68C	≤ 0.5
U7G C22A C61G	≤ 0.5
U7G C22A U53C	≤ 0.5
U7G C22A U64C	≤ 0.5
U7G C22G A43U U47A G51A	0.664
U7G C22G G50A G67A	≤ 0.5
U7G C22U C24G A65U C66U	≤ 0.5
U7G C22U C24U U53A	≤ 0.5
U7G C22U C49G G50C	0.512
U7G C22U C49G G50C C66A	≤ 0.5
U7G C22U U26C U64G G67C	≤ 0.5
U7G C24G	0.619
U7G C27A A36C A42U	0.532
U7G C27A A40U	≤ 0.5
U7G C27G U28G C66U	≤ 0.5
U7G C27G U28G G39C A42G	≤ 0.5
U7G C27G U28G G52C G58C A65U A70C	≤ 0.5

Variant	yeast fitness
U7G C27G U28G G67A	0.547
U7G C27G U28G G68A	≤ 0.5
U7G C27G U28G U59C	≤ 0.5
U7G C27G U32C A36G	≤ 0.5
U7G C27G U32C A36G G63A	≤ 0.5
U7G C27G U32C U35C A36G U53A G56A	≤ 0.5
U7G C27U C33U	≤ 0.5
U7G C27U C33U G50C U53A A57U A65U	≤ 0.5
U7G C27U C49U	0.59
U7G C27U G68A	≤ 0.5
U7G C29A	0.649
U7G C29A C30A U54A A57G U64A	0.561
U7G C29G C30U C46U	0.534
U7G C29G C46U	0.546
U7G C29G C61U G68A	≤ 0.5
U7G C29G G52C A57U	≤ 0.5
U7G C29G U35C C46U	≤ 0.5
U7G C29U A36U	≤ 0.5
U7G C29U C31U G38C	≤ 0.5
U7G C29U C31U G38C A70G	≤ 0.5
U7G C30A	0.721

Variant	yeast fitness
U7G C30A C55A	≤ 0.5
U7G C30A G48A	0.673
U7G C30G	0.509
U7G C30U	0.895
U7G C30U C60U A69C	0.576
U7G C30U G38A	0.591
U7G C30U G38A G50A G68C	≤ 0.5
U7G C30U G50C	≤ 0.5
U7G C31U G39A C55U G68C	≤ 0.5
U7G C31U U47C	0.536
U7G C33A A69G	0.598
U7G C33U C55G	≤ 0.5
U7G C34A A36U G52A C60A	≤ 0.5
U7G C34A G44C G51A	≤ 0.5
U7G C34A G44C G51A C62A	≤ 0.5
U7G C34G	0.649
U7G C34G A36C	0.525
U7G C34U	0.588
U7G C34U C60A	≤ 0.5
U7G C46A C61G A69G	≤ 0.5
U7G C46U A70G	0.752
